Blank lines part the entries; values can stand above or below the molecule they belong to. The source made the active and inactive calls. No cut-off for these calls is given here.
Experiments:
[1] = target: Thymidine phosphorylase (Escherichia coli K-12) (UniProt P07650); experiment: Inhibition of Escherichia coli thymidine phosphorylase at 68.4 to 136.9 uM
How it was run: (§1)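 Recombinant E. coli TP (0.00883 U per 0.2 ml) added to start a continuous spectrophotometric assay. Mix: 0.13 mM 5-nitro-2'-deoxyuridine substrate in 0.1 M potassium phosphate, pH 7.4, 25 °C, read at 355 nm in a microplate. Initial velocity compared with the mean of at least two no-inhibitor controls. Where derived, IC50 used at least five concentrations spanning the value.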

[2] = target: Thymidine phosphorylase (Escherichia coli K-12) (UniProt P07650); experiment: Inhibition of Escherichia coli thymidine phosphorylase at 158 uM; how it was run: as §1
[3] = target: Thymidine phosphorylase (Escherichia coli K-12) (UniProt P07650); experiment: Inhibition of Escherichia coli thymidine phosphorylase at 106.3 to 212.6 uM; how it was run: as §1
[4] = target: Thymidine phosphorylase (Escherichia coli K-12) (UniProt P07650); experiment: Inhibition of Escherichia coli thymidine phosphorylase at 74 to 148 uM; how it was run: as §1
[5] = target: Thymidine phosphorylase (Escherichia coli K-12) (UniProt P07650); experiment: Inhibition of Escherichia coli thymidine phosphorylase at 66 uM; how it was run: as §1
[6] = target: Thymidine phosphorylase (Escherichia coli K-12) (UniProt P07650); experiment: Inhibition of Escherichia coli thymidine phosphorylase at 45 uM; how it was run: as §1
[7] = target: Thymidine phosphorylase (Escherichia coli K-12) (UniProt P07650); experiment: Inhibition of Escherichia coli thymidine phosphorylase at 47.2 uM
How it was run: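 Recombinant E. coli TP; continuous spectrophotometric assay at 355 nm, 25 °C, 0.2 ml. Contains 0.13 mM 5-nitro-2'-deoxyuridine substrate in 0.1 M potassium phosphate pH 7.4. Reaction started with TP (0.00883 U/0.2 ml). Inhibitor added from stock. Initial velocity compared with the mean of at least two no-inhibitor controls.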

[8] = target: T1, Thymidine phosphorylase (Homo sapiens) (UniProt P19971); experiment: Inhibition of human recombinant thymidine phosphorylase at 62.3 uM
T1 sequence (whole entry): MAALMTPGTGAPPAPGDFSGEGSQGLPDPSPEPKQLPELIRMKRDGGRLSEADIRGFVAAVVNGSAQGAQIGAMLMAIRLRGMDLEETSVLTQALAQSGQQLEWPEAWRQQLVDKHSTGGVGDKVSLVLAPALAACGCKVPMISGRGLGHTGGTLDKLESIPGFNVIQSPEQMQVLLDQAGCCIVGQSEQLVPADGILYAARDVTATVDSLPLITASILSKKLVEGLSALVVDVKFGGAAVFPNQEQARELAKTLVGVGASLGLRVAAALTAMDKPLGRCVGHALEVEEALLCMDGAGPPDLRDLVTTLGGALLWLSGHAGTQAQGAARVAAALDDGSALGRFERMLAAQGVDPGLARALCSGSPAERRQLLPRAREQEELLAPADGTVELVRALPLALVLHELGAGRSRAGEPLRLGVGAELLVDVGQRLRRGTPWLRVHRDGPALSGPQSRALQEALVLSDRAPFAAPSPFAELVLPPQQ
How it was run: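 Recombinant human TP expressed in V79 Chinese hamster cells; continuous spectrophotometric assay at 355 nm, 25 °C. Uses 0.33 mM 5-nitro-2'-deoxyuridine substrate in 0.1 M potassium phosphate pH 7.4. Reaction started by adding enzyme. Inhibition taken from initial velocity relative to the mean of at least two no-inhibitor controls.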

[9] = target: Thymidine phosphorylase (Escherichia coli K-12) (UniProt P07650); experiment: Inhibition of Escherichia coli thymidine phosphorylase at 163 uM; how it was run: as §1
[10] = target: Thymidine phosphorylase (Escherichia coli K-12) (UniProt P07650); experiment: Inhibition of Escherichia coli thymidine phosphorylase at 73.7 to 147.7 uM; how it was run: as §1
[11] = target: Thymidine phosphorylase (Escherichia coli K-12) (UniProt P07650); experiment: Inhibition of Escherichia coli thymidine phosphorylase at 103.6 to 207.2 uM; how it was run: as §1

Chain of Thymidine phosphorylase (Escherichia coli K-12) (P07650 whole entry, looked up): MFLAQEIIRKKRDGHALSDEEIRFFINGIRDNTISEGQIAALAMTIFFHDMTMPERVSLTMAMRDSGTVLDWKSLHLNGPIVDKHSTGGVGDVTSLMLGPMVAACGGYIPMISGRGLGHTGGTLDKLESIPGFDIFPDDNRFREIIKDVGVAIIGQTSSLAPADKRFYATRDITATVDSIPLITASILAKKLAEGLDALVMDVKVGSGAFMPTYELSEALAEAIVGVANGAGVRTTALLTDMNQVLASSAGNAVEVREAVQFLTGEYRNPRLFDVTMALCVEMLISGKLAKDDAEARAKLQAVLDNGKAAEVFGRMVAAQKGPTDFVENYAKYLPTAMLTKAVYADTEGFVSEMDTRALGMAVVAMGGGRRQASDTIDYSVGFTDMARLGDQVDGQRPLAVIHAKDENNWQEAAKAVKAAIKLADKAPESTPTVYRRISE

Structure (SMILES): O=c1[nH]c(=O)c2nc[nH]c2[nH]1
Activity [2]: inactive

Structure (SMILES): Cc1nc[nH]c(=O)c1Cl
Activity [5]: inactive

Structure (SMILES): O=c1[nH]c(=S)[nH]c2[nH]ccc12
Activity [6]: inactive

Structure (SMILES): N=C1CCCN1Cc1nc[nH]c(=O)c1Cl
Activity [7]: inactive | Activity [8]: inactive

Structure (SMILES): O=c1nccc2[nH]ccn12
Activity [9]: inactive

Structure (SMILES): O=c1[nH]cnc2[nH]ccc12
Activity [11]: inactive

Next, values leading:

Activity [1]: inactive
Structure (SMILES): Nc1[nH]c(=O)ncc1Br

Activity [3]: inactive
Structure (SMILES): Nc1ncncc1Br

Activity [4]: inactive
Structure (SMILES): O=c1ncc2cc[nH]c2[nH]1

Activity [10]: inactive
Structure (SMILES): Nc1nc[nH]c(=O)c1Br
